{
  "source": "ChEMBL document CHEMBL4364245",
  "about": "(Eur J Med Chem, 2019)",
  "key": {"[1]": {"target": "Neuraminidase (Influenza A virus (A/Memphis/1/1971(H3N2)), UniProt P03471)", "sequence (P03471 whole entry)": "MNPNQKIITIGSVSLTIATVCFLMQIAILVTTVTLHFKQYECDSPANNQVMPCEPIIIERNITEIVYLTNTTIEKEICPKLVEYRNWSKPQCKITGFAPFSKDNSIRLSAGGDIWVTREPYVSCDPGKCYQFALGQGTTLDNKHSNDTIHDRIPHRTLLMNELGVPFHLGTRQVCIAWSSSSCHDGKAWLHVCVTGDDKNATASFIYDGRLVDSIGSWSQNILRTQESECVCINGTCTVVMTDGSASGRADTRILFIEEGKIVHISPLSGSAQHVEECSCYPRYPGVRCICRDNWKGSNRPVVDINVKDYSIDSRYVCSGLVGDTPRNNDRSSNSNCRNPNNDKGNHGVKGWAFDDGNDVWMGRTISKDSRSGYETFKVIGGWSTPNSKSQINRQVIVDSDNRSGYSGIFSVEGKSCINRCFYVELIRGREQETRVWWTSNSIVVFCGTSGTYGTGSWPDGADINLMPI", "test": "Inhibition of influenza A virus (A/Chicken/Hebei/LZF/2014(H5N2)) Neuraminidase N2 in using 4-MUNANA as substrate preincubated for 10 mins followed by substrate addition and measured after 40 mins by fluorescence based assay"}, "[2]": {"system": "Influenza A virus", "test": "Antiviral activity against Influenza A virus (A/Chicken/Hebei/LZF/2014(H5N2)) infected in CEF cells assessed as reduction in virus-induced cytopathic effect incubated for 48 hrs by CCK-8 assay", "assay_type": "functional, organism-based"}, "[3]": {"system": "Influenza A virus", "test": "Antiviral activity against Influenza A virus (A/goose/Guangdong/SH7/2013(H5N1)) infected in CEF cells assessed as reduction in virus-induced cytopathic effect incubated for 48 hrs by CCK-8 assay", "assay_type": "functional, organism-based"}, "[4]": {"test": "Cytotoxicity against chicken CEF cells assessed as reduction in cell viability incubated for 48 hrs by CCK8 assay", "assay_type": "cell-based, Gallus gallus", "outline": "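Mock-infected chicken embryo fibroblasts received 2-fold serial dilutions of compound in DMEM with 1% FBS for 48 h at 37°C under 5% CO₂. Viability was read by CCK-8 (90 min, A450).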"}, "[5]": {"test": "Inhibition of influenza B virus (B/PHUKET/3073/2013)) Neuraminidase in using 4-MUNANA as substrate preincubated for 10 mins followed by substrate addition and measured after 40 mins by fluorescence based assay", "outline": "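Influenza B/PHUKET/3073/2013 NA, in MES buffer at pH 6.5 with CaCl₂, was preincubated with inhibitor for 10 min at 37°C. MUNANA substrate was added for 40 min at 37°C, and the reaction was stopped with 0.2 M glycine-NaOH at pH 10.2. Fluorescence was read at ex 365 / em 455 nm minus substrate blanks. IC50 was taken from % inhibition curves, mean ± SD of three experiments.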"}},
  "data": [
    {"smiles": "CCC(CC)O[C@@H]1C=C(C(=O)NCc2ccc(C(=O)O)cc2)C[C@H](NCc2ccc(N3CCCC3)cc2)[C@H]1NC(C)=O", "values": [
      {"measurement": "IC50", "setting": "[1]", "result": 4.7, "unit": "µM"}
    ]},
    {"smiles": "CCC(CC)O[C@@H]1C=C(C(=O)NCc2ccc(C(=O)O)cc2)C[C@H](NCc2ccc(N(CC)CC)cc2)[C@H]1NC(C)=O", "values": [
      {"measurement": "IC50", "setting": "[1]", "result": 13.3, "unit": "µM"}
    ]},
    {"smiles": "CCC(CC)O[C@@H]1C=C(C(=O)NCc2ccc(Cl)cc2)C[C@H](NCc2ccc(N3CCCC3)cc2)[C@H]1NC(C)=O", "values": [
      {"measurement": "EC50", "setting": "[2]", "result": "> 100", "unit": "µM"},
      {"measurement": "EC50", "setting": "[3]", "result": "> 100", "unit": "µM"},
      {"measurement": "IC50", "setting": "[1]", "result": 0.94, "unit": "µM"},
      {"measurement": "CC50 at 48 h", "setting": "[4]", "result": 77.1, "unit": "µM"}
    ]},
    {"smiles": "CCC(CC)O[C@@H]1C=C(C(=O)NCc2ccc(F)cc2)C[C@H](NCc2ccc(N3CCCC3)cc2)[C@H]1NC(C)=O", "values": [
      {"measurement": "IC50", "setting": "[1]", "result": 48.4, "unit": "µM"}
    ]},
    {"smiles": "CCC(CC)O[C@@H]1C=C(C(=O)NCc2ccc(Cl)cc2)C[C@H](NCc2ccc(SC)cc2)[C@H]1NC(C)=O", "values": [
      {"measurement": "IC50", "setting": "[5]", "result": "> 100", "unit": "µM"}
    ]},
    {"smiles": "CCC(CC)O[C@@H]1C=C(C(=O)N[C@@H](C(=O)O)C(C)C)C[C@H](NCc2ccc(SC)cc2)[C@H]1NC(C)=O", "values": [
      {"measurement": "EC50", "setting": "[2]", "result": 26.6, "unit": "µM"},
      {"measurement": "EC50", "setting": "[3]", "result": "> 100", "unit": "µM"},
      {"measurement": "IC50", "setting": "[5]", "result": "> 100", "unit": "µM"},
      {"measurement": "CC50 at 48 h", "setting": "[4]", "result": "> 200", "unit": "µM"}
    ]},
    {"smiles": "CCC(CC)O[C@@H]1C=C(C(=O)N[C@@H](C(=O)O)C(C)C)C[C@H](NCc2ccc(N3CCCC3)cc2)[C@H]1NC(C)=O", "values": [
      {"measurement": "IC50", "setting": "[1]", "result": 2.41, "unit": "µM"}
    ]},
    {"smiles": "CCC(CC)O[C@@H]1C=C(C(=O)O)C[C@H](N)[C@H]1NC(C)=O", "note": "[OSELTAMIVIR CARBOXYLATE]", "values": [
      {"measurement": "EC50", "setting": "[2]", "result": 0.17, "unit": "µM"},
      {"measurement": "EC50", "setting": "[3]", "result": 0.82, "unit": "µM"},
      {"measurement": "IC50", "setting": "[5]", "result": 0.037, "unit": "µM"},
      {"measurement": "CC50 at 48 h", "setting": "[4]", "result": "> 200", "unit": "µM"}
    ]},
    {"smiles": "CCC(CC)O[C@@H]1C=C(C(=O)O)C[C@H](NCc2ccc(SC)cc2)[C@H]1NC(C)=O", "values": [
      {"measurement": "EC50", "setting": "[2]", "result": 0.48, "unit": "µM"},
      {"measurement": "EC50", "setting": "[3]", "result": 0.66, "unit": "µM"},
      {"measurement": "IC50", "setting": "[1]", "result": 8.34, "unit": "µM"},
      {"measurement": "IC50", "setting": "[5]", "result": 7.97, "unit": "µM"},
      {"measurement": "CC50 at 48 h", "setting": "[4]", "result": "> 200", "unit": "µM"}
    ]},
    {"smiles": "CCC(CC)O[C@@H]1C=C(C(=O)N[C@@H](C(=O)O)C(C)C)C[C@H](NCc2ccc(Sc3ccccc3)cc2)[C@H]1NC(C)=O", "values": [
      {"measurement": "IC50", "setting": "[1]", "result": "> 100", "unit": "µM"},
      {"measurement": "IC50", "setting": "[5]", "result": "> 100", "unit": "µM"}
    ]},
    {"smiles": "CCC(CC)O[C@@H]1C=C(C(=O)NCc2ccc(C(=O)O)cc2)C[C@H](NCc2ccc(Sc3ccccc3)cc2)[C@H]1NC(C)=O", "values": [
      {"measurement": "IC50", "setting": "[1]", "result": "> 100", "unit": "µM"}
    ]}
  ]
}
